# Calls of active or inactive are those of the source. No cut-off for these calls is given here.
# How the values were obtained:
# [1] = Half life in mouse; format: ADME, organism-based; details: in vivo
# [2] = tested on: Influenza A virus; experiment: Antimicrobial activity against oseltamivir-sensitive influenza A virus (A/Yokohama/67/2006 (H1N1)) clone 1 infected in BALB/c mouse assessed as reduction in viral titer in lung at 10 mg/kg, po administered QD post 13 hrs infection measured after 85 hrs post infection; format: functional, organism-based; design: dose 10 mg/kg
# [3] = tested on: Influenza A virus; experiment: Antimicrobial activity against Influenza A virus (A/Puerto Rico/8/34(H1N1)) infected in BALB/c mouse assessed as reduction in viral titer in lung at 10 mg/kg, po bid repeated regimen after 11 hrs post infection; format: functional, organism-based; design: dose 10 mg/kg; details: A/Puerto Rico/8/1934(H1N1), TDE = time-dependent effect
# Outline: (§1)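 BALB/c mice infected intranasally with A/PR/8/34 at 30 PFU. Oral drug was given twice daily from 11 hpi with intranasal saline at 11 hpi, or a single intranasal dose at 11 hpi with oral saline on the same schedule. Lungs (n = 3) were harvested at 35, 59 and 83 hpi. Titers were measured by MDCK plaque assay, log10 PFU/lungs.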
# [4] = tested on: Influenza A virus; experiment: Antimicrobial activity against oseltamivir-sensitive influenza A virus (A/Yokohama/67/2006 (H1N1)) clone 1 infected in BALB/c mouse assessed as reduction in viral titer in lung at 1.0 mg/kg, po administered QD post 13 hrs infection measured after 61 hrs post infection; format: functional, organism-based; design: dose 1 mg/kg
# [5] = tested on: Influenza A virus; experiment: Antimicrobial activity against Influenza A virus (A/Puerto Rico/8/34(H1N1)) infected in BALB/c mouse assessed as increase in mouse survival at 11 mg/kg, po for 12 hrs post infection; format: functional, organism-based; design: dose 11 mg/kg; details: A/Puerto Rico/8/1934(H1N1)
# [6] = tested on: Influenza A virus; experiment: Antimicrobial activity against Influenza A virus (A/Puerto Rico/8/34(H1N1)) infected in BALB/c mouse assessed as increase in mouse survival at 11 mg/kg, po for 7 days post infection; format: functional, organism-based; design: dose 11 mg/kg; details: A/Puerto Rico/8/1934(H1N1)
# [7] = tested on: Influenza A virus; experiment: Antimicrobial activity against Influenza A virus (A/Puerto Rico/8/34(H1N1)) infected in BALB/c mouse assessed as increase in mouse survival at 1.1 mg/kg, po for 12 hrs post infection; format: functional, organism-based; design: dose 1.1 mg/kg; details: A/Puerto Rico/8/1934(H1N1)
# [8] = tested on: Influenza A virus; experiment: Antimicrobial activity against Influenza A virus (A/Puerto Rico/8/34(H1N1)) infected in BALB/c mouse assessed as increase in mouse survival at 1.1 mg/kg, po bid administered 11 hrs post infection for 5 days […] infection; format: functional, organism-based; design: dose 1.1 mg/kg; details: A/Puerto Rico/8/1934(H1N1)
# Outline: (§2)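 Female BALB/c mice (5–6 weeks) infected intranasally with A/PR/8/34 at 100 PFU, n = 10 per group. Each mouse got one intranasal dose at 11 hpi plus oral doses twice daily from 11 hpi to 120 hpi. Drug went by one route and saline by the other, all in saline vehicle. Survival was followed daily to day 20 and analysed by Kaplan-Meier with a log-rank test against the saline group.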
# [9] = tested on: Influenza A virus; experiment: Antimicrobial activity against Influenza A virus (A/Puerto Rico/8/34(H1N1)) infected in BALB/c mouse assessed as increase in mouse survival at 1.1 mg/kg, po for 7 days post infection; format: functional, organism-based; design: dose 1.1 mg/kg; details: A/Puerto Rico/8/1934(H1N1)
# [10] = tested on: Influenza B virus; experiment: Antimicrobial activity against Influenza B virus (B/Malaysia/2506/2004) infected po dosed Mustela putorius furo assessed as nasal viral titer treated bid after 4 hrs post infection measured after 2 days; format: functional, organism-based
# Outline: (§3)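 Ferrets (600–800 g), seronegative by hemagglutination inhibition, anaesthetized with ketamine/xylazine and infected with B/Malaysia/2506/2004, 1,000 PFU/100 μl. From 4 hpi they received either a single intranasal dose (saline, 0.05 or 0.5 μmol/kg) or 25 mg/kg oral twice daily. Nasal wash titers measured by MDCK plaque assay on days 1, 2 and 3, log10 PFU/ml (n = 5). Undetectable samples entered at the lower limit of detection.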
# [11] = organism: Rattus norvegicus; experiment: Half life in rat assessed as oseltamivir carboxylate; format: ADME, organism-based; details: in vivo
# [12] = tested on: Influenza B virus; experiment: Antimicrobial activity against Influenza B virus (B/Malaysia/2506/2004) infected po dosed Mustela putorius furo assessed as nasal viral titer treated bid after 4 hrs post infection measured after 3 days; format: functional, organism-based; outline: as §3
# [13] = tested on: Influenza A virus; experiment: Antimicrobial activity against Influenza A virus (A/Puerto Rico/8/34(H1N1)) infected in BALB/c mouse assessed as reduction in viral titer in lung at 1 mg/kg, po bid repeated regimen after 11 hrs post infection; format: functional, organism-based; design: dose 1 mg/kg; details: A/Puerto Rico/8/1934(H1N1), TDE = time-dependent effect; outline: as §1
# [14] = tested on: Influenza A virus; experiment: Antimicrobial activity against Influenza A virus (A/Puerto Rico/8/34(H1N1)) infected in BALB/c mouse assessed as increase in mouse survival at 110 mg/kg, po for 12 hrs before infection; format: functional, organism-based; design: dose 110 mg/kg; details: A/Puerto Rico/8/1934(H1N1)
# Outline: (§4)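 Mice received one oral dose (200 μl in saline) at 1 day or 12 h before intranasal infection with A/PR/8/34 at 100 PFU. Saline controls were dosed intranasally 7 days before infection. n = 8 per group. Survival was monitored to 20 dpi and compared with saline by log-rank test.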
# [15] = tested on: Influenza A virus; experiment: Antimicrobial activity against oseltamivir-sensitive influenza A virus (A/Yokohama/67/2006 (H1N1)) clone 1 infected in BALB/c mouse assessed as reduction in viral titer in lung at 10 mg/kg, po administered QD post 13 hrs infection measured after 37 hrs post infection; format: functional, organism-based; design: dose 10 mg/kg
# [16] = tested on: Influenza A virus; experiment: Antimicrobial activity against oseltamivir-sensitive influenza A virus (A/Yokohama/67/2006 (H1N1)) clone 1 infected in BALB/c mouse assessed as reduction in viral titer in lung at 1.0 mg/kg, po administered qd post 13 hrs infection measured after 37 hrs post infection; format: functional, organism-based; design: dose 1 mg/kg
# [17] = tested on: Influenza A virus; experiment: Antimicrobial activity against Influenza A virus (A/Puerto Rico/8/34(H1N1)) infected in BALB/c mouse assessed as increase in mouse survival at 1.1 mg/kg, po bid administered 11 hrs post infection for 5 days […] infection measured on day 20; format: functional, A/Puerto Rico/8/1934(H1N1); outline: as §2
# [18] = tested on: Influenza A virus; experiment: Antimicrobial activity against oseltamivir-sensitive influenza A virus (A/Yokohama/67/2006 (H1N1)) clone 1 infected in BALB/c mouse assessed as reduction in viral titer in lung at 1.0 mg/kg, po administered QD post 13 hrs infection measured after 85 hrs post infection; format: functional, organism-based; design: dose 1 mg/kg
# [19] = tested on: Influenza A virus; experiment: Antimicrobial activity against Influenza A virus (A/Puerto Rico/8/34(H1N1)) infected in BALB/c mouse assessed as increase in mouse survival at 1.1 mg/kg, po for 4 days post infection; format: functional, organism-based; design: dose 1.1 mg/kg; details: A/Puerto Rico/8/1934(H1N1)
# [20] = tested on: Influenza A virus; experiment: Antimicrobial activity against Influenza A virus (A/Puerto Rico/8/34(H1N1)) infected in BALB/c mouse assessed as increase in mouse survival at 110 mg/kg, po for 1 days before infection; format: functional, organism-based; design: dose 110 mg/kg; details: A/Puerto Rico/8/1934(H1N1); outline: as §4
# [21] = tested on: Influenza A virus; experiment: Antimicrobial activity against oseltamivir-sensitive influenza A virus (A/Yokohama/67/2006 (H1N1)) clone 1 infected in BALB/c mouse assessed as reduction in viral titer in lung at 10 mg/kg, po administered QD post 13 hrs infection measured after 61 hrs post infection; format: functional, organism-based; design: dose 10 mg/kg
# [22] = tested on: Influenza A virus; experiment: Antimicrobial activity against Influenza A virus (A/Puerto Rico/8/34(H1N1)) infected in BALB/c mouse assessed as increase in mouse survival at 1.1 mg/kg, po for 1 day post infection; format: functional, organism-based; design: dose 1.1 mg/kg; details: A/Puerto Rico/8/1934(H1N1)
# [23] = tested on: Influenza B virus; experiment: Antimicrobial activity against Influenza B virus (B/Malaysia/2506/2004) infected po dosed Mustela putorius furo assessed as nasal viral titer treated bid after 4 hrs post infection measured after 1 day; format: functional, organism-based; outline: as §3
# [24] = tested on: Influenza A virus; experiment: Antimicrobial activity against Influenza A virus (A/Puerto Rico/8/34(H1N1)) infected in BALB/c mouse assessed as increase in mouse survival at 11 mg/kg, po for 4 days post infection; format: functional, organism-based; design: dose 11 mg/kg; details: A/Puerto Rico/8/1934(H1N1)
# [25] = tested on: Influenza A virus; experiment: Antimicrobial activity against Influenza A virus (A/Puerto Rico/8/34(H1N1)) infected in BALB/c mouse assessed as increase in mouse survival at 11 mg/kg, po for 1 day post infection; format: functional, organism-based; design: dose 11 mg/kg; details: A/Puerto Rico/8/1934(H1N1)
compound,measurement,setting,value
CO[C@@H]([C@@H]1OC(C(=O)O)=C[C@H](NC(=N)N)[C@H]1NC(C)=O)[C@H](O)CO [LANINAMIVIR],half-life,[1],41.4 h
CCOC(=O)C1=C[C@@H](OC(CC)CC)[C@H](NC(C)=O)[C@@H](N)C1.O=P(O)(O)O [OSELTAMIVIR PHOSPHATE],Activity,[2],Active
same,Activity,[3],tde
same,Activity,[4],Active
same,Activity,[5],inactive
same,Activity,[6],inactive
same,Activity,[7],inactive
same,Activity,[8],Active
same,Activity,[9],inactive
same,Activity,[10],Dose-dependent effect
same,t1/2,[11],7 h
same,Activity,[12],Dose-dependent effect
same,Activity,[13],tde
same,Activity,[14],Active
same,Activity,[15],Active
same,Activity,[16],Active
same,Activity,[17],50%
same,Activity,[18],Active
same,Activity,[19],inactive
same,Activity,[20],Active
same,Activity,[21],Active
same,Activity,[22],inactive
same,Activity,[23],Dose-dependent effect
same,Activity,[24],inactive
same,Activity,[25],inactive

# Reference: ChEMBL document CHEMBL1255395, “Laninamivir prodrug CS-8958, a long-acting neuraminidase inhibitor, shows superior anti-influenza virus activity after a single administration” (Antimicrob Agents Chemother, 2010)
